# Measured values taken from ChEMBL document CHEMBL3352171, “Synthesis and biological evaluation of andrographolide analogues as anti-cancer agents” (Eur J Med Chem, 2014).
# Calls of active or inactive are those of the source. The calls are words filed in the database; no cut-off is given here.
# Key:
# HEK293 [1] = test: Induction of cell cycle arrest in HEK293 cells assessed as accumulation at G2/M phase at 15 uM after 48 hrs by propidium iodide staining based flow cytometry (reference value: 2.63 +/- 0.7%); type: functional, Homo sapiens
# HEK293 [2] = test: Induction of cell death in HEK293 cells at 15 to 20 uM after 48 hrs by DAPI staining based fluorescence microscopy; type: functional; conditions: Homo sapiens
# HEK293 [3] = test: Induction of apoptosis in HEK293 cells assessed as apoptotic nuclei formation at 5 uM after 48 hrs by DAPI staining based fluorescence microscopy; type: functional, cell-based; conditions: Homo sapiens
# HEK293 [4] = test: Induction of apoptosis in HEK293 cells at 20 uM after 48 hrs by propidium iodide staining based flow cytometry relative to untreated control; type: functional, Homo sapiens
# [5] = Hydrolysis half life in pH 7.4 PBS buffer assessed as andrographolide formation by HPLC method; type: physicochemical
# HEK293 [6] = test: Induction of apoptosis in HEK293 cells at 20 uM after 48 hrs by propidium iodide staining based flow cytometry (reference value: 24.26 +/- 0.8%); type: functional, Homo sapiens
# HEK293 [7] = test: Reduction in Bcl-xL expression in p53 deficient HEK293 cells at LC50 level after 48 hrs by Western blot method; type: functional, cell-based; conditions: Homo sapiens
# HEK293 [8] = test: Increase in caspase-3 expression in HEK293 cells at LC50 level after 48 hrs by immunocytochemistry; type: functional, cell-based; conditions: Homo sapiens
# HEK293 [9] = test: Cytotoxicity against HEK293 cells after 48 hrs by MTT assay; type: functional; conditions: Homo sapiens, HEK293, 48 h; read-out: LC50 (the source's name)
# How it was run: (§1)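 Cells seeded at 10,000 per well and exposed to increasing compound concentrations for 48 h. After a PBS wash, MTT (2.5 mg/mL) was added for 6 h at 37 °C, then detergent (10% NP-40, 4 mM HCl), and absorbance was read at 570 nm. LC50 is the concentration causing 50% cell death. Values are means of three independent experiments.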
# HEK293 [10] = test: Induction of cell cycle arrest in HEK293 cells assessed as accumulation at S phase at 20 uM after 48 hrs by propidium iodide staining based flow cytometry (reference value: 19.9 +/- 0.5%); type: functional, Homo sapiens
# HEK293 [11] = test: Reduction in NFkappaB expression in p53 deficient HEK293 cells at LC50 level after 48 hrs by Western blot method; type: functional, cell-based; conditions: Homo sapiens
# HEK293 [12] = test: Reduction in Bcl-xL expression in HEK293 cells at LC50 level after 48 hrs by Western blot method; type: functional, cell-based; conditions: Homo sapiens
# HEK293 [13] = test: Induction of apoptosis in HEK293 cells at 5 uM after 48 hrs by propidium iodide staining based flow cytometry (reference value: 24.26 +/- 0.8%); type: functional, Homo sapiens
# HEK293 [14] = test: Induction of apoptosis in HEK293 cells at 5 to 20 uM after 48 hrs by DAPI staining based fluorescence microscopy; type: functional, cell-based; conditions: Homo sapiens
# [15] = target: T1, Nuclear factor NF-kappa-B complex (Homo sapiens) (UniProt Q00653+P19838+Q04206); test: Inhibition of NFkappaB (unknown origin) expressed in HEK293 cells assessed as reduction in transcriptional activity after 48 hrs by luciferase reporter gene assay; type: cell-based
# How it was run: (§2)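 HEK-293 at 70% confluence transfected by calcium phosphate with NF-kB luciferase ([…]) and b-Gal ([…]) plasmids, 6–8 h, then fresh serum medium 12 h; treated 48 h, lysed, luciferase read and normalized to b-galactosidase. Three independent experiments.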
# HEK293 [16] = test: Induction of cell cycle arrest in HEK293 cells assessed as accumulation at G1 phase at 5 uM after 48 hrs by propidium iodide staining based flow cytometry (reference value: 53.21 +/- 0.8%); type: functional, Homo sapiens
# HEK293 [17] = test: Reduction in NFkappaB expression in HEK293 cells at LC50 level after 48 hrs by Western blot method; type: functional, cell-based; conditions: Homo sapiens
# HEK293 [18] = test: Induction of cell cycle arrest in HEK293 cells assessed as accumulation at S phase at 10 uM after 48 hrs by propidium iodide staining based flow cytometry (reference value: 19.9 +/- 0.5%); type: functional, Homo sapiens
# HEK293 [19] = test: Increase in p53 expression in HEK293 cells at LC50 level after 48 hrs by Western blot method; type: functional, cell-based; conditions: Homo sapiens
# [20] = target: T1, Nuclear factor NF-kappa-B complex (Homo sapiens); test: Inhibition of NFkappaB (unknown origin) expressed in HEK293 cells assessed as reduction in transcriptional activity at 5 uM after 48 hrs by luciferase reporter gene assay; type: cell-based; how it was run: as §2
# HEK293 [21] = test: Induction of cell cycle arrest in HEK293 cells assessed as accumulation at G2/M phase at 5 uM after 48 hrs by propidium iodide staining based flow cytometry (reference value: 2.63 +/- 0.7%); type: functional, Homo sapiens
# HEK293 [22] = test: Induction of cell cycle arrest in HEK293 cells assessed as accumulation at G2/M phase at 10 uM after 48 hrs by propidium iodide staining based flow cytometry (reference value: 2.63 +/- 0.7%); type: functional, Homo sapiens
# HEK293 [23] = test: Induction of cell cycle arrest in HEK293 cells assessed as accumulation at G1 phase at 20 uM after 48 hrs by propidium iodide staining based flow cytometry (reference value: 53.21 +/- 0.8%); type: functional, Homo sapiens
# HEK293 [24] = test: Increase in PARP cleavage in p53 deficient HEK293 cells at LC50 level after 48 hrs by Western blot method; type: functional, cell-based; conditions: Homo sapiens
# Bos taurus = species on record: Bos taurus; test: Induction of conformational changes in calf thymus DNA assessed as B-DNA conformation changes at 100 uM after 2 hrs by CD spectroscopy
# HEK293 [25] = test: Increase in PARP cleavage in HEK293 cells at LC50 level after 48 hrs by Western blot method; type: functional, cell-based; conditions: Homo sapiens
# HEK293 [26] = test: Induction of cell cycle arrest in HEK293 cells assessed as accumulation at G1 phase at 10 uM after 48 hrs by propidium iodide staining based flow cytometry (reference value: 53.21 +/- 0.8%); type: functional, Homo sapiens
# HEK293 [27] = test: Induction of apoptosis in HEK293 cells at 10 uM after 48 hrs by propidium iodide staining based flow cytometry (reference value: 24.26 +/- 0.8%); type: functional, Homo sapiens
# [28] = Binding affinity to GC-28 DNA (unknown origin) minor groove by DAPI staining based spectrophotometry
# How it was run: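 DAPI–DNA complex fluorescence read at 460 nm emission band; test compound added to the preformed complex and loss of fluorescence followed.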
# Calf thymus DNA [29] = test: Binding affinity to calf thymus DNA at 3.33 to 20 uM after 2 hrs by UV-visible absorption spectroscopy; type: nucleic-acid assay; conditions: Bos taurus
# How it was run: (§3)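 CT-DNA at fixed […] in 50 mM Tris-HCl/NaCl pH 7.5, incubated with compound for 2 h at 37 °C, scanned 200–400 nm after dilution. Spectra normalized at 230 nm. Fraction bound q from absorbance near 260 nm; Boltzmann fit, Kb as reciprocal of half-saturation concentration.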
# Calf thymus DNA [30] = test: Binding affinity to calf thymus DNA assessed as reduction of DNA absorption band at 260 nanometer at 3.33 to 20 uM after 2 hrs by UV-visible absorption spectroscopy; type: nucleic-acid assay; conditions: Bos taurus; how it was run: as §3
# Vero = test: Cytotoxicity against african green monkey Vero cells after 48 hrs by MTT assay; type: cell-based; conditions: chlorocebus sabaeus; how it was run: as §1
# [31] = Induction of DNA adduct formation (unknown origin) using guanosine in presence of glacial acetic acid at 75 degC incubated for 12 hrs by LC-MS method
# How it was run: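 Model reaction of compound with guanosine in glacial acetic acid at 75 °C, heated up to 12 h; adduct sought by TLC and LCMS.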
# [32] = Retention time of the compound by HPLC method; type: physicochemical
# T1 sequence (P19838 whole entry, looked up): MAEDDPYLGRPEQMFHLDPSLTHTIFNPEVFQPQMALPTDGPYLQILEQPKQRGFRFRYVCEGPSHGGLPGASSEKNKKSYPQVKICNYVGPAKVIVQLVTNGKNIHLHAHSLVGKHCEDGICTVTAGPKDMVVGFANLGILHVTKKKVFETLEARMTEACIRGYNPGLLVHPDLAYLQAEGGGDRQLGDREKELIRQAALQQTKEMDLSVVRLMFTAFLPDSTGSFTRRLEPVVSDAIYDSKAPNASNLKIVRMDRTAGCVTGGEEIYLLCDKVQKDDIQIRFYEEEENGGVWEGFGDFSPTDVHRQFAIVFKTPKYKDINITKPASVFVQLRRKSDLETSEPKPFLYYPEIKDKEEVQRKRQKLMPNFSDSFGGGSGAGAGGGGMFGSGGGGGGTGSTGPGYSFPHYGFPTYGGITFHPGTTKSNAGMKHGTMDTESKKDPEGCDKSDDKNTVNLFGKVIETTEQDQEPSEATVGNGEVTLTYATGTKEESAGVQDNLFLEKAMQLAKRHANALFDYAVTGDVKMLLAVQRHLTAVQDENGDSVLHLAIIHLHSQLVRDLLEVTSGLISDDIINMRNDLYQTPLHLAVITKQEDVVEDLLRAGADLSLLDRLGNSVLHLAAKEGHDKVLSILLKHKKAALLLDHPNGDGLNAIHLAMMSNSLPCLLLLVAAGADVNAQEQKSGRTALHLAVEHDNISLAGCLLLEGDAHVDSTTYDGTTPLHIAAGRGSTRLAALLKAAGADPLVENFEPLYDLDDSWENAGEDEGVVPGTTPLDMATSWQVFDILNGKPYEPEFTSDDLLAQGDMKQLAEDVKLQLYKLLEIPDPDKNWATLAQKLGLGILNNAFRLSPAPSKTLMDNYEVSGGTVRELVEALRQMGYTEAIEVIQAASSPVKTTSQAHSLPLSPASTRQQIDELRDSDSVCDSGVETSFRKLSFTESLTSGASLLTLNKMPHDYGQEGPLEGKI
# T1 sequence (Q00653 whole entry, looked up): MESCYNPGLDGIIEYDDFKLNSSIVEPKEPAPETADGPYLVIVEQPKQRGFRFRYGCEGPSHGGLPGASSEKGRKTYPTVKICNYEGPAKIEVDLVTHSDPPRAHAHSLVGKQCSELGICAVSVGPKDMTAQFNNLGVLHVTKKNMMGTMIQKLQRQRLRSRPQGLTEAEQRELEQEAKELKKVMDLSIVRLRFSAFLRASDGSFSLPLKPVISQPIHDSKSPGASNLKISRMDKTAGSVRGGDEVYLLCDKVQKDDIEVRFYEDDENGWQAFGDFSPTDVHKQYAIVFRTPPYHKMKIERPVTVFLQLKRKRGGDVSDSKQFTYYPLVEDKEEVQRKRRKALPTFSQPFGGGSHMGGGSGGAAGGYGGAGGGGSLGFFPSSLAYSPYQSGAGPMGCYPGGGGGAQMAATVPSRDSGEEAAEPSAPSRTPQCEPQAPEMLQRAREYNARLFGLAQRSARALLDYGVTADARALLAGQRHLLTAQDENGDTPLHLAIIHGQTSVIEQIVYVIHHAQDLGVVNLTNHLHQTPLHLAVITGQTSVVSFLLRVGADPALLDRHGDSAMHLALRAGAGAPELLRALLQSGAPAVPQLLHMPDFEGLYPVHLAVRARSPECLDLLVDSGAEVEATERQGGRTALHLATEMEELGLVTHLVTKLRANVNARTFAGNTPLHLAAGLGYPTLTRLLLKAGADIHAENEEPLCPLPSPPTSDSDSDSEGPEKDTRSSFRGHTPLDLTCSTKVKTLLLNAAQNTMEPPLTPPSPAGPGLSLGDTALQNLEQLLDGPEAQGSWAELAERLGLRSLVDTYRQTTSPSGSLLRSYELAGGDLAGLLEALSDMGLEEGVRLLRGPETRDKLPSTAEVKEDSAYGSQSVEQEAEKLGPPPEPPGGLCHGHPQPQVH
# T1 sequence (Q04206 whole entry, looked up): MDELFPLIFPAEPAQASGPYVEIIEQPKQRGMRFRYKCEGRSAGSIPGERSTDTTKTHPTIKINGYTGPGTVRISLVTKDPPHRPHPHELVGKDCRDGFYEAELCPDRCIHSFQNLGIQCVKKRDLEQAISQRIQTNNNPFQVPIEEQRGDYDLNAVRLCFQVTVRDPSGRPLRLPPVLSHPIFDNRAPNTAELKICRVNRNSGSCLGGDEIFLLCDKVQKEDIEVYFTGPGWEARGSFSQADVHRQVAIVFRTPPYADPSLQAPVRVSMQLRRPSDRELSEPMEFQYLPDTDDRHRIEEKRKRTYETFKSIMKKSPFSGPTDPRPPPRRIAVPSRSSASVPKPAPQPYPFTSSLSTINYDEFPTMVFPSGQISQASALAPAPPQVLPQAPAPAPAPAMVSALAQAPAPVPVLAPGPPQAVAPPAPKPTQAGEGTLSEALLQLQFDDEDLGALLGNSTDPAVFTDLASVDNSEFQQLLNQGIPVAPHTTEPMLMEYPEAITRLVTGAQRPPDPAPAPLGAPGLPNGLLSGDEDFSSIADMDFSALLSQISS
compound,measurement,setting,value
C=C1CC[C@@H]2[C@](C)(CO)[C@H](O)CC[C@@]2(C)[C@@H]1C/C=C1/C(=O)OC[C@H]1OC(=O)CI,Activity,HEK293 [1],1.28%
same,Activity,HEK293 [2],Active
same,Activity,HEK293 [3],Active
same,fold change (FC),HEK293 [4],>5
same,t1/2,[5],35 min
same,Activity,HEK293 [6],89.69%
same,Activity,HEK293 [7],inactive
same,Activity,HEK293 [8],Active
same,CC50,HEK293 [9],8 µM
same,Activity,HEK293 [10],1.66%
same,Activity,HEK293 [11],inactive
same,Activity,HEK293 [12],Active
same,Activity,HEK293 [13],43.09%
same,Activity,HEK293 [14],Dose-dependent effect
same,inhibition,[15],Dose-dependent effect
same,Activity,HEK293 [16],24.77%
same,Activity,HEK293 [17],Active
same,Activity,HEK293 [18],7.57%
same,Activity,HEK293 [19],Active
same,fold change (FC),[20],5
same,Activity,HEK293 [21],2.14%
same,Activity,HEK293 [22],2.74%
same,Activity,HEK293 [23],7.96%
same,Activity,HEK293 [24],inactive
same,Activity,Bos taurus,inactive
same,Activity,HEK293 [25],Active
same,Activity,HEK293 [26],15.6%
same,Activity,HEK293 [27],74.03%
same,Activity,[28],Active
same,Kb,Calf thymus DNA [29],2.5 ×10⁵ /M
same,Activity,Calf thymus DNA [30],Active
same,LC50,Vero,45 µM
same,Activity,[31],inactive
same,Retention_time,[32],26.9 min
